Data taken from article PMC9753181 (ACS Omega, 2022).
Entries after “also recorded” stand apart in the source; their conditions may differ. Read-outs that look alike come from different tables or passages of the source.

Key:
SARS-CoV-2 [1] = conditions: rhesus macaque, cited from earlier work
SARS-CoV-2 [2] = conditions: cited from earlier work
[3] = system: multidrug resistance-associated protein 4 (MRP4); conditions: ref 28 (RDV), FDA Office of Clinical Pharmacology Review (GS-441524); cited from earlier work
RdRp of SARS-CoV-2 = conditions: read-out: IC50, inhibition of RdRp of SARS-CoV-2; active form of RDV; cited from earlier work
[4] = IV injection of RDV, rhesus macaques
[5] = IV injection of RDV, nonhuman primates; cited from earlier work
[6] = IV injection of RDV, mice
SARS-CoV-2 [7] = conditions: cited from earlier work; for EC50, inhibit SARS-CoV-2 replications in vitro: entry inhibitors
SARS-CoV-2 M^pro = SARS-CoV-2 M^pro (Severe acute respiratory syndrome coronavirus 2, UniProt P0DTD1); conditions: cited from earlier work
SARS-CoV-2 [8] = conditions: hamster; cited from earlier work
Calu-3 cells = test: Cytotoxicity; format: cell-based
Method in brief: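 Calu-3 cells were grown in medium supplemented with 1% non-essential amino acids and 1% sodium pyruvate at 37 °C, 5% CO2. Cells were seeded and cultured for 24 h, then exposed to test compound for 48 h. CCK8 solution was added at 10% and incubated 15 min to read viability.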

ACE2 = ACE2 expression in Vero E6 cells; format: cell-based; conditions: 48 h, RNA-seq, western blot
influenza [9] = conditions: read-out: Observed EC50, influenza replication; A549 cells; cited from earlier work
influenza [10] = test: Predicted anti-influenza EC50 by pEC50 = pIC50 + Log Fic; conditions: A549, read-out: Predicted EC50 (anti-influenza)

Which “Antiviral activity in vivo” value (SARS-CoV-2 [1]; RDV) does the source give for CCC(CC)COC(=O)[C@H](C)N[P@](=O)(OC[C@H]1O[C@@](C#N)(c2ccc3c(N)ncnn23)[C@H](O)[C@@H]1O)Oc1ccccc1 [RDV, Remdesivir] here?
Its value is “strong antiviral activities”.

What about the “Drug accumulation with ceefourin (MRP4 inhibitor)” value (A549-ACE2 cells) of the same compound?
Its value is “Neither verapamil nor ceefourin changed RDV accumulation”.

And the “Drug accumulation with verapamil (P-gp inhibitor)” value (A549-ACE2 cells)?
Its value is “Neither verapamil nor ceefourin changed RDV accumulation”.

What about the “Drug accumulation with ceefourin (MRP4 inhibitor)” value (Vero E6 cells; Vero E6 cells) of the same compound?
Its value is “significantly increased RDV accumulation”.

What about the “Drug accumulation with verapamil (P-gp inhibitor)” value (Vero E6 cells; Vero E6 cells) of the same compound?
The value was “significantly increased RDV accumulation”.

And the “Virus titer in the lung / antiviral activity in vivo” value (SARS-CoV-2 [2]; RDV, mouse)?
Its value is “successfully reduce virus titer in the lung; also recorded: strong antiviral activities”.

And the “Substrate of MRP4” value [3]?
The value was “substrate”.

For N#C[C@@]1(c2ccc3c(N)ncnn23)O[C@H](COP(=O)(O)OP(=O)(O)OP(=O)(O)O)[C@@H](O)[C@H]1O [GS-443902], which IC50 (RdRp of SARS-CoV-2) is on record?
Its IC50 is 0.032 µM.

Which results are given for N#C[C@@]1(c2ccc3c(N)ncnn23)O[C@H](CO)[C@@H](O)[C@H]1O [GS-441524]?
SARS-CoV-2 replication in vivo (SARS-CoV-2 [2]; oral administration of GS-441524, mouse model): inhibit SARS-CoV-2 replication in vivo; Substrate of MRP4 [3]: not a substrate; Lung concentration of GS-441524 relative to its predicted EC50 [4]: 10 fold; Bloodstream concentration of GS-441524 relative to RDV [5]: 1000 fold; Lung concentration of GS-441524 relative to its predicted EC50 [6]: 10 fold

For CCN(CC)CCCC(C)Nc1ccnc2cc(Cl)ccc12 (centres unmarked) [CQ, Chloroquine], which “Drug accumulation with verapamil (P-gp inhibitor)” value (Vero E6 cells) is on record?
The value was “facilitated accumulation”.

What about the “EC50, inhibit SARS-CoV-2 replications in vitro” value (SARS-CoV-2 [7]) of the same compound?
Its value is “low micromolar”.

Which “Infectious titers in lungs” value (SARS-CoV-2 [1]) does the source give for CCN(CCO)CCCC(C)Nc1ccnc2cc(Cl)ccc12 (centres unmarked) [HCQ, hydroxychloroquine] here?
The value was “failed to reduce infectious titers”.

What about the “Inhibition of M^pro activities at 200 μM” value (SARS-CoV-2 M^pro) of the same compound?
Its value is “slightly inhibited”.

What about the “Drug accumulation with verapamil (P-gp inhibitor)” value (Vero E6 cells; Vero E6 cells) of the same compound?
Its value is “facilitated accumulation”.

What about the “Infectious titers in lungs” value (SARS-CoV-2 [8]) of the same compound?
Its value is “failed to reduce infectious titers”.

What about the “EC50, inhibit SARS-CoV-2 replications in vitro” value (SARS-CoV-2 [7]) of the same compound?
The value was “low micromolar”.

Which Cytotoxicity (Calu-3 cells) does the source give for COc1ccc(CCN(C)CCCC(C#N)(c2ccc(OC)c(OC)c2)C(C)C)cc1OC (centres unmarked) [verapamil] here?
Its Cytotoxicity is “strong cytotoxicity”.

What does the source list for NC(=O)c1nc(F)c[nH]c1=O [FAV, Favipiravir]?
ACE2 expression (ACE2): reduced angiotensin-converting enzyme 2 (ACE2) expression; EC50 (influenza [9]): 3 µM; Fic (Vero E6 cells; Vero E6, Fic = fu,cell x Kp): 0.03371; Drug accumulation with verapamil (P-gp inhibitor) (Vero E6 cells; Vero E6 cells): increased FAV accumulation; Infectious titers in the lung (SARS-CoV-2 [8]): reduction of infectious titers in the lung; EC50 (influenza [10]): 3.2 µM; Fic (A549 cells): 0.03145; EC50 (SARS-CoV-2 [7]; read-out: Observed EC50, SARS-CoV-2 replication, Vero E6): 65 to 400 µM
